# Results reported in ChEMBL document CHEMBL3826877, “Fatty Acid Amide Hydrolase (FAAH), Acetylcholinesterase (AChE), and Butyrylcholinesterase (BuChE): Networked Targets for the Development of Carbamates as Potential Anti-Alzheimer's Disease Agents” (J Med Chem, 2016).
# Target: T1, Acetylcholinesterase (Homo sapiens, UniProt P22303)
# Assay: Inhibition of recombinant human AChE expressed in HEK293 cells using acetylthiocholine iodide as substrate preincubated for 120 mins followed by substrate addition by Ellman's method
# Conditions: not given
# Procedure, shortened: (§1)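 Ellman assay at 37 °C in 0.1 M phosphate pH 8.0 with 340 µM DTNB, 0.02 U/mL enzyme and 550 µM thiocholine substrate. Enzyme and inhibitor preincubated before substrate: AChE 120 min (one compound 60 min), BuChE 15 or 20 min depending on N-substituent. Non-enzymatic blanks run. […] IC50 by linear regression of % inhibition vs log concentration. Mean of 2-3 independent runs in duplicate.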
# T1 sequence (P22303 whole entry): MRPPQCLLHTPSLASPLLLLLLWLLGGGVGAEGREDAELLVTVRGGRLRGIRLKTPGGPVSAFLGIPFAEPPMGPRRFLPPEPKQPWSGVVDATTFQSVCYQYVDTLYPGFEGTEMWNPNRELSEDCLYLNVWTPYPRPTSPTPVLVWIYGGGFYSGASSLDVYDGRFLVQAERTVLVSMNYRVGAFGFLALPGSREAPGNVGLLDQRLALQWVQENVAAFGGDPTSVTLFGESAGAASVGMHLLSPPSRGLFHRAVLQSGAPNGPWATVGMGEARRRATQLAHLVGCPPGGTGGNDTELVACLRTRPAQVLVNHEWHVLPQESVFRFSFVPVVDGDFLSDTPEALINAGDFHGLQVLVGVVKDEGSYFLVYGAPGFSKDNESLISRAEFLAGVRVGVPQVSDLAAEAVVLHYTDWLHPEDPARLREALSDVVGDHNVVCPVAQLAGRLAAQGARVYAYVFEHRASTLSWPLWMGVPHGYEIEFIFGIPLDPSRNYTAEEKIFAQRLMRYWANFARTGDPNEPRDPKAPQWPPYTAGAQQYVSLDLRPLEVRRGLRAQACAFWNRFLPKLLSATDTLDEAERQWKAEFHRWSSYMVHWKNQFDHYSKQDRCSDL
row,Structure (SMILES),IC50 [nM]
1,CN(CCCOc1ccc2c3c(c(=O)oc2c1)CCCC3)Cc1cccc(OC(=O)NCCCCCc2ccccc2)c1,89.9
2,CN(CCCOc1ccc2cc(-c3ccccc3)c(=O)oc2c1)Cc1cccc(OC(=O)NCCCCCc2ccccc2)c1,125
3,CN(CCCCCOc1ccc2ccc(=O)oc2c1)Cc1cccc(OC(=O)NCCCCCc2ccccc2)c1,88.1
4,O=C(NCCCCCc1ccccc1)Oc1ccc(Cn2cc(COc3ccc4ccc(=O)oc4c3)nn2)cc1,255
5,O=C(NCCCCCc1ccccc1)Oc1cccc(Cn2cc(COc3ccc4ccc(=O)oc4c3)nn2)c1,922
6,CN(CCCOc1ccc2ccc(=O)oc2c1)Cc1cccc(OC(=O)NCCCCCCc2ccccc2)c1,109
7,CN(CCCOc1ccc2cc(-c3ccc(Cl)cc3)c(=O)oc2c1)Cc1cccc(OC(=O)NCCCCCc2ccccc2)c1,900
8,COc1ccc(-c2cc3cc(OCCCN(C)Cc4cccc(OC(=O)NCCCCCc5ccccc5)c4)ccc3oc2=O)cc1,179
9,O=C(NCCCCCc1ccccc1)Oc1cccc(-n2cc(COc3ccc4ccc(=O)oc4c3)nn2)c1,1170
10,O=C(NCCCCCc1ccccc1)Oc1ccc(-n2cc(COc3ccc4ccc(=O)oc4c3)nn2)cc1,47900
11,CN(CCCOc1ccc2c(c1)oc(=O)c1ccccc12)Cc1cccc(OC(=O)NCCCCCc2ccccc2)c1,390
12,Cc1cc(=O)oc2cc(OCCCN(C)Cc3cccc(OC(=O)NCCCCCc4ccccc4)c3)ccc12,80.5
13,COc1ccc(-c2cc3ccc(OCCCN(C)Cc4cccc(OC(=O)NCCCCCc5ccccc5)c4)cc3oc2=O)cc1,312

# Target: T1, Acetylcholinesterase
# Assay: Inhibition of recombinant human AChE expressed in HEK293 cells assessed as enzyme carbamoylation using acetylthiocholine iodide as substrate preincubated with enzyme followed by substrate addition by Ellman's method
# Conditions: TDE = time-dependent effect
row,Structure (SMILES),inhibition
1,CN(CCCOc1ccc2c3c(c(=O)oc2c1)CCCC3)Cc1cccc(OC(=O)NCCCCCc2ccccc2)c1,tde
2,CN(CCCOc1ccc2cc(-c3ccccc3)c(=O)oc2c1)Cc1cccc(OC(=O)NCCCCCc2ccccc2)c1,tde
3,CN(CCCCCOc1ccc2ccc(=O)oc2c1)Cc1cccc(OC(=O)NCCCCCc2ccccc2)c1,tde
4,CN(CCCOc1ccc2ccc(=O)oc2c1)Cc1cccc(OC(=O)NCCCCCCc2ccccc2)c1,tde
5,CN(CCCOc1ccc2cc(-c3ccc(Cl)cc3)c(=O)oc2c1)Cc1cccc(OC(=O)NCCCCCc2ccccc2)c1,tde
6,COc1ccc(-c2cc3cc(OCCCN(C)Cc4cccc(OC(=O)NCCCCCc5ccccc5)c4)ccc3oc2=O)cc1,tde
7,CN(CCCOc1ccc2c(c1)oc(=O)c1ccccc12)Cc1cccc(OC(=O)NCCCCCc2ccccc2)c1,tde
8,Cc1cc(=O)oc2cc(OCCCN(C)Cc3cccc(OC(=O)NCCCCCc4ccccc4)c3)ccc12,tde
9,COc1ccc(-c2cc3ccc(OCCCN(C)Cc4cccc(OC(=O)NCCCCCc5ccccc5)c4)cc3oc2=O)cc1,tde

# Target: T2, Cholinesterase (Homo sapiens, UniProt P06276)
# T2 sequence (P06276 whole entry): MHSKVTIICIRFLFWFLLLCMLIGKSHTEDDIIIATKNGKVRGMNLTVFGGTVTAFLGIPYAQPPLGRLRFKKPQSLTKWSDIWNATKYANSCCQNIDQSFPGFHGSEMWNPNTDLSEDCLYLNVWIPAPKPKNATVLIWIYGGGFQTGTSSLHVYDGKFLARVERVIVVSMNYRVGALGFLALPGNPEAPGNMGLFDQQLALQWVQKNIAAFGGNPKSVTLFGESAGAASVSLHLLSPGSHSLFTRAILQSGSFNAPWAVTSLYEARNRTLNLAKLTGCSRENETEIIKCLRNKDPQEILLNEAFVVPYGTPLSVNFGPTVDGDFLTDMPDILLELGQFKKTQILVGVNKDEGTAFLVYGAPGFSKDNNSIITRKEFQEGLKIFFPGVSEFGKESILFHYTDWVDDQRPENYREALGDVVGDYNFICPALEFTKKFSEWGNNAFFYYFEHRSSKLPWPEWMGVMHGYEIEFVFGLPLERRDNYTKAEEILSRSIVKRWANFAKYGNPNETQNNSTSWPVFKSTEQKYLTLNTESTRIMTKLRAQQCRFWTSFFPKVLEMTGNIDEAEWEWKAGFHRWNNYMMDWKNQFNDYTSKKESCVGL
# Assay: Inhibition of human serum BuChE assessed as enzyme carbamoylation using butyrylthiocholine iodide as substrate preincubated with enzyme followed by substrate addition by Ellman's method
# Conditions: TDE = time-dependent effect
row,Structure (SMILES),inhibition
1,CN(CCCOc1ccc2c3c(c(=O)oc2c1)CCCC3)Cc1cccc(OC(=O)NCCCCCc2ccccc2)c1,tde
2,CN(CCCOc1ccc2cc(-c3ccccc3)c(=O)oc2c1)Cc1cccc(OC(=O)NCCCCCc2ccccc2)c1,tde
3,CN(CCCCCOc1ccc2ccc(=O)oc2c1)Cc1cccc(OC(=O)NCCCCCc2ccccc2)c1,tde
4,CN(CCCOc1ccc2ccc(=O)oc2c1)Cc1cccc(OC(=O)NCCCCCCc2ccccc2)c1,tde
5,CN(CCCOc1ccc2cc(-c3ccc(Cl)cc3)c(=O)oc2c1)Cc1cccc(OC(=O)NCCCCCc2ccccc2)c1,tde
6,COc1ccc(-c2cc3cc(OCCCN(C)Cc4cccc(OC(=O)NCCCCCc5ccccc5)c4)ccc3oc2=O)cc1,tde
7,CN(CCCOc1ccc2c(c1)oc(=O)c1ccccc12)Cc1cccc(OC(=O)NCCCCCc2ccccc2)c1,tde
8,Cc1cc(=O)oc2cc(OCCCN(C)Cc3cccc(OC(=O)NCCCCCc4ccccc4)c3)ccc12,tde
9,COc1ccc(-c2cc3ccc(OCCCN(C)Cc4cccc(OC(=O)NCCCCCc5ccccc5)c4)cc3oc2=O)cc1,tde

# Target: T2, Cholinesterase
# Assay: Inhibition of human serum BuChE using butyrylthiocholine iodide as substrate preincubated for 15 mins followed by substrate addition by Ellman's method
# Conditions: not given
# Procedure, shortened: as §1
row,Structure (SMILES),IC50 [nM]
1,CN(CCCOc1ccc2c3c(c(=O)oc2c1)CCCC3)Cc1cccc(OC(=O)NCCCCCc2ccccc2)c1,1.44
2,CN(CCCOc1ccc2cc(-c3ccccc3)c(=O)oc2c1)Cc1cccc(OC(=O)NCCCCCc2ccccc2)c1,2.06
3,CN(CCCCCOc1ccc2ccc(=O)oc2c1)Cc1cccc(OC(=O)NCCCCCc2ccccc2)c1,1.23
4,O=C(NCCCCCc1ccccc1)Oc1ccc(Cn2cc(COc3ccc4ccc(=O)oc4c3)nn2)cc1,1.17
5,O=C(NCCCCCc1ccccc1)Oc1cccc(Cn2cc(COc3ccc4ccc(=O)oc4c3)nn2)c1,42.7
6,CN(CCCOc1ccc2ccc(=O)oc2c1)Cc1cccc(OC(=O)NCCCCCCc2ccccc2)c1,2.85
7,CN(CCCOc1ccc2cc(-c3ccc(Cl)cc3)c(=O)oc2c1)Cc1cccc(OC(=O)NCCCCCc2ccccc2)c1,3.51
8,COc1ccc(-c2cc3cc(OCCCN(C)Cc4cccc(OC(=O)NCCCCCc5ccccc5)c4)ccc3oc2=O)cc1,1.15
9,O=C(NCCCCCc1ccccc1)Oc1cccc(-n2cc(COc3ccc4ccc(=O)oc4c3)nn2)c1,15.2
10,O=C(NCCCCCc1ccccc1)Oc1ccc(-n2cc(COc3ccc4ccc(=O)oc4c3)nn2)cc1,1230
11,CN(CCCOc1ccc2c(c1)oc(=O)c1ccccc12)Cc1cccc(OC(=O)NCCCCCc2ccccc2)c1,1.19
12,Cc1cc(=O)oc2cc(OCCCN(C)Cc3cccc(OC(=O)NCCCCCc4ccccc4)c3)ccc12,2.75
13,COc1ccc(-c2cc3ccc(OCCCN(C)Cc4cccc(OC(=O)NCCCCCc5ccccc5)c4)cc3oc2=O)cc1,1.3

# Target: T3, Fatty-acid amide hydrolase 1 (Rattus norvegicus, UniProt P97612)
# T3 sequence (P97612 whole entry): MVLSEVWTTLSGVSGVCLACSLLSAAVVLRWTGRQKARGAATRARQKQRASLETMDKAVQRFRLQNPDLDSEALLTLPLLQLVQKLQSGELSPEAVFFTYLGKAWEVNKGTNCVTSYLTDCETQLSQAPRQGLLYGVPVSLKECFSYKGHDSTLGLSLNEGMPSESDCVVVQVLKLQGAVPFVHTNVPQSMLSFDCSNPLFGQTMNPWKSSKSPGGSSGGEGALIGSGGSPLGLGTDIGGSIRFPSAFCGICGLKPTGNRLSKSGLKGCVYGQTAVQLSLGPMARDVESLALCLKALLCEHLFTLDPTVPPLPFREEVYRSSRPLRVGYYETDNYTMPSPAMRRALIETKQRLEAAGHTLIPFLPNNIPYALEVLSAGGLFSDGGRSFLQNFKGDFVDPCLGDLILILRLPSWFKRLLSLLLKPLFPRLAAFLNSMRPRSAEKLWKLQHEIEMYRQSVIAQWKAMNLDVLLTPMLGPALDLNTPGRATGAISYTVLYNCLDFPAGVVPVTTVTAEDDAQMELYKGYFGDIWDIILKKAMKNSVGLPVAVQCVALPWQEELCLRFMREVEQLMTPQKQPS
# Assay: Inhibition of FAAH in rat brain membrane using N-arachidonoyl-[14C]-ethanolamine as substrate incubated for 30 mins by scintillation counting method
# Assay type: cell membranes
# Conditions: not given
# Procedure, shortened: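 Rat brain 10,000 x g membrane fraction (70 µg/sample) co-incubated with compound and [14C]-AEA diluted with unlabelled AEA in 50 mM Tris-HCl, pH 9.00-10.00, 37 °C, 30 min. Released [14C]-ethanolamine measured by scintillation of the aqueous phase after CHCl3/MeOH 1:1 extraction.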
row,Structure (SMILES),IC50 [nM]
1,CN(CCCOc1ccc2c3c(c(=O)oc2c1)CCCC3)Cc1cccc(OC(=O)NCCCCCc2ccccc2)c1,3480
2,CN(CCCOc1ccc2cc(-c3ccccc3)c(=O)oc2c1)Cc1cccc(OC(=O)NCCCCCc2ccccc2)c1,1850
3,CN(CCCCCOc1ccc2ccc(=O)oc2c1)Cc1cccc(OC(=O)NCCCCCc2ccccc2)c1,798
4,O=C(NCCCCCc1ccccc1)Oc1ccc(Cn2cc(COc3ccc4ccc(=O)oc4c3)nn2)cc1,113
5,O=C(NCCCCCc1ccccc1)Oc1cccc(Cn2cc(COc3ccc4ccc(=O)oc4c3)nn2)c1,157
6,CN(CCCOc1ccc2ccc(=O)oc2c1)Cc1cccc(OC(=O)NCCCCCCc2ccccc2)c1,1790
7,CN(CCCOc1ccc2cc(-c3ccc(Cl)cc3)c(=O)oc2c1)Cc1cccc(OC(=O)NCCCCCc2ccccc2)c1,1470
8,COc1ccc(-c2cc3cc(OCCCN(C)Cc4cccc(OC(=O)NCCCCCc5ccccc5)c4)ccc3oc2=O)cc1,2830
9,O=C(NCCCCCc1ccccc1)Oc1cccc(-n2cc(COc3ccc4ccc(=O)oc4c3)nn2)c1,209
10,O=C(NCCCCCc1ccccc1)Oc1ccc(-n2cc(COc3ccc4ccc(=O)oc4c3)nn2)cc1,236
11,CN(CCCOc1ccc2c(c1)oc(=O)c1ccccc12)Cc1cccc(OC(=O)NCCCCCc2ccccc2)c1,1830
12,Cc1cc(=O)oc2cc(OCCCN(C)Cc3cccc(OC(=O)NCCCCCc4ccccc4)c3)ccc12,459
13,COc1ccc(-c2cc3ccc(OCCCN(C)Cc4cccc(OC(=O)NCCCCCc5ccccc5)c4)cc3oc2=O)cc1,2330

# Target: T3, Fatty-acid amide hydrolase 1
# Assay: Inhibition of FAAH in rat brain membrane using N-arachidonoyl-[14C]-ethanolamine as substrate preincubated for 20 mins followed by substrate addition measured after 30 mins by scintillation counting method
# Assay type: cell membranes
# Conditions: not given
# Procedure, shortened: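 Compound preincubated 20 min at 37 °C with rat brain 10,000 x g membranes (70 µg/sample), then [14C]-AEA (diluted with AEA) added in 50 mM Tris-HCl pH 9.00-10.00, 37 °C, 30 min. [14C]-ethanolamine counted by scintillation after CHCl3/MeOH 1:1 extraction.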
row,Structure (SMILES),IC50 [nM]
1,CN(CCCOc1ccc2c3c(c(=O)oc2c1)CCCC3)Cc1cccc(OC(=O)NCCCCCc2ccccc2)c1,1390
2,CN(CCCOc1ccc2cc(-c3ccccc3)c(=O)oc2c1)Cc1cccc(OC(=O)NCCCCCc2ccccc2)c1,250
3,CN(CCCCCOc1ccc2ccc(=O)oc2c1)Cc1cccc(OC(=O)NCCCCCc2ccccc2)c1,120
4,O=C(NCCCCCc1ccccc1)Oc1ccc(Cn2cc(COc3ccc4ccc(=O)oc4c3)nn2)cc1,28.5
5,O=C(NCCCCCc1ccccc1)Oc1cccc(Cn2cc(COc3ccc4ccc(=O)oc4c3)nn2)c1,27.9
6,CN(CCCOc1ccc2ccc(=O)oc2c1)Cc1cccc(OC(=O)NCCCCCCc2ccccc2)c1,530
7,CN(CCCOc1ccc2cc(-c3ccc(Cl)cc3)c(=O)oc2c1)Cc1cccc(OC(=O)NCCCCCc2ccccc2)c1,265
8,COc1ccc(-c2cc3cc(OCCCN(C)Cc4cccc(OC(=O)NCCCCCc5ccccc5)c4)ccc3oc2=O)cc1,211
9,O=C(NCCCCCc1ccccc1)Oc1cccc(-n2cc(COc3ccc4ccc(=O)oc4c3)nn2)c1,44.7
10,O=C(NCCCCCc1ccccc1)Oc1ccc(-n2cc(COc3ccc4ccc(=O)oc4c3)nn2)cc1,43.3
11,CN(CCCOc1ccc2c(c1)oc(=O)c1ccccc12)Cc1cccc(OC(=O)NCCCCCc2ccccc2)c1,312
12,Cc1cc(=O)oc2cc(OCCCN(C)Cc3cccc(OC(=O)NCCCCCc4ccccc4)c3)ccc12,135
13,COc1ccc(-c2cc3ccc(OCCCN(C)Cc4cccc(OC(=O)NCCCCCc5ccccc5)c4)cc3oc2=O)cc1,322
